Screening results (PubChem)
SR-BI DiI-HDL act = activators of SR-BI mediated DiI-HDL uptake, primary screen, ldlA[mSR-BI] CHO cells, DiI fluorescence. 3 h; 100 = double the neutral-control signal. activation, % at 12.5 µM. actives 0.096% (n = 320,000);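 active = mean replicate activation of at least 60% and every replicate at or above 60%; inconclusive = mean or all-replicate condition met, but not both; inactive = mean below 60% and not all replicates reaching 60%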;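 also: 0% = median plate neutral-control signal and 100% = twice that signal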
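Assay system: CHO ldlA[mSR-BI] cells, LDL receptor-null, SR-BI overexpressing; medium: Ham's F12 with 0.5% BSA, HEPES 25 mM, pH 7.4; also added: DiI-HDL 10 µg/mL; timing: 3 h uptake period with compound, 37 °C; signal: DiI fluorescence, bottom read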
SR-BI DiI inh = inhibitors of SR-BI mediated HDL lipid uptake, primary screen, ldlA[mSR-BI] cells, fluorescence, single point; Scavenger receptor class B member 1 (Mus musculus), Q61009; ldlA[mSR-BI] CHO cells, DiI-HDL uptake fluorescence, 3 h; inhibition, % at 12.5 µM; actives 0.96% (n = 320,000); AID 488896, 2010;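 active = mean replicate inhibition of at least 70% and a set share of replicates each scoring 70 or more; inconclusive = meets just one of the two criteria; inactive = fails both criteria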;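 also: 0% = median of neutral control wells and 100% = median of positive control wells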
Neddylation inh = inhibitors of cullin neddylation, primary screen, biochemical, TR-FRET, uHTS, NAE and Ubc12; NEDD8-conjugating enzyme Ubc12 (Homo sapiens) + NEDD8-activating enzyme E1 regulatory …; inhibition, % at 25 µM; actives 0.58% (n = 360,000); AID 651699, 2012; in the data active = inhibition above about 36%
UBC13 polyUb = UBC13 polyubiquitin chain formation inhibitors, primary screen, biochemical, TR-FRET, uHTS; Ubiquitin-conjugating enzyme E2 N (Homo sapiens), P61088; inhibition, % at 20 µM; actives 0.47% (n = 330,000); AID 485273, 2010; in the data active = inhibition above about 45%, passing the limit was not always enough; inconclusive = no clear call, values can overlap the other calls
Target sequence (P61088 whole entry, looked up): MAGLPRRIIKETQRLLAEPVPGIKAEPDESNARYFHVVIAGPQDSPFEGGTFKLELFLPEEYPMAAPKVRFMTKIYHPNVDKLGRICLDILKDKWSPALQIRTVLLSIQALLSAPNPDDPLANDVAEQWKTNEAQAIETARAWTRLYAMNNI
Casp3 counter = CASP3 inhibitor validation, counterassay for project on UBE2N polyubiquitination blockers, biochemical, one dose | Recombinant caspase-3, Caspase-Glo 3/7 luminescence, 60 min | shares compounds with UBC13 polyUb | actives 4% (n = 1,400) | inhibition, % at 20 µM;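 active = mean inhibition across replicates above about 26%, limit read from the data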;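 also: plate controls were DMSO with caspase-3 for no effect and DMSO wells lacking enzyme for full effect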
Target sequence (P42574 whole entry, looked up): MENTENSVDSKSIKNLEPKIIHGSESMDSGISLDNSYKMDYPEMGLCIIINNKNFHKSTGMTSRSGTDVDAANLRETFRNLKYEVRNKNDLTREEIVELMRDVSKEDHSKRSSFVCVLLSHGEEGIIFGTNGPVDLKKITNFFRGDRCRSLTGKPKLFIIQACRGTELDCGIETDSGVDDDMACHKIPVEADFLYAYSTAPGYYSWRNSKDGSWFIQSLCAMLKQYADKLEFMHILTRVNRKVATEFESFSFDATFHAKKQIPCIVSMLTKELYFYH
UBC13 conf = UBC13 polyubiquitination inhibitors, single-point retest, confirmation, biochemical, TR-FRET, single concentration | inhibition, % at 10 µM | actives 68% (n = 1,400) | AID 488859, 2010 | shares compounds with UBC13 polyUb; in the data active = inhibition above about 45%; inconclusive = no clear call, values can overlap the other calls
Active calls of the source: *; u = inconclusive; x = no result given; ! = a repeat was not active. In the library only some 1.9% were active in any assay of this set; here they are far more common.

SMILES	SR-BI DiI-HDL act	SR-BI DiI inh	Neddylation inh	UBC13 polyUb	Casp3 counter	UBC13 conf
NC(=O)NC(CC(=O)NNC(=O)c1ccccn1)c1ccccc1Cl (stereo not given)	15.4	-15.4	21.0	79.5*	7.5	82.4*
Cn1cnc([N+](=O)[O-])c1S(=O)(=O)Oc1ccc(Cl)cc1	6.3	-6.3	-6.7	x	x	x
CCCOc1cccc(C(=O)N/N=C/c2ccoc2)c1	-4.3	4.3	-2.6	-4.7	x	x
COc1ccnc2c1c(=O)n(Cc1c(F)cccc1Cl)c(=O)n2C	-8.8	8.8	0.0	9.4	x	x
CCn1c(=O)cc(SCC(=O)N2CCN(Cc3ccc4c(c3)OCO4)CC2)c2ccccc21	-51.8	51.8	-13.6	61.3*	-2.3	u
COc1ccc(N(C(=O)c2snc(C(N)=O)c2N)C(C(=O)NC2CCCC2)c2ccc(F)cc2)c(OC)c1 (stereo not given)	36.2	-36.2	x	4.2	x	x
Cc1ccc(Nc2nnc(-c3ccccc3N)o2)cc1C	-27.7	27.7	x	46.0*	39.0*	2.0
CCNc1ccc(C(=O)OCC)cc1NC(=O)c1cccc(S(=O)(=O)N(C)c2ccccc2)c1	-56.7	56.7	6.8	-0.7	x	x
CCC[C@H](CN[C@@H](CNC)[C@H](C)CC)NCCc1cc(C(F)(F)F)cc(C(F)(F)F)c1	36.2	-36.2	-14.6	85.5*	5.1	73.1*
COc1ccc(/C=C/C(=O)NC(=S)NNC(=O)c2cccnc2)cc1	-6.7	6.7	-15.4	5.6	x	x
COC(=O)C1=C(C)N(Cc2ccccc2)C(=NCC(C)C)N[C@H]1c1cccc(C(F)(F)F)c1	31.0	-31.0	6.9	72.3*	3.2	74.5*
Cc1nc2ccccc2c(C)c1CC(=O)N(C)CC(=O)Nc1cccc(F)c1	-4.8	4.8	12.1	-5.2	x	x
CN1CCN(C(=O)C2CCN(c3ncnc4c3nc3n4CCCCC3)CC2)CC1	6.1	-6.1	1.3	86.0*	5.4	100.7*
CC(C)N1CCc2c(sc(NC(=O)c3cc(-c4cccs4)nc4ccccc34)c2C(N)=O)C1	-16.6	16.6	-206.0	53.6*	-3.8	48.7*
CCOc1ccc(NS(=O)(=O)c2cc(C(=O)NCCCN3CCOCC3)ccc2C)cc1	8.3	-8.3	3.8	73.6*	-2.2	94.1*
O=C(CCNC(=O)c1ccccc1Cl)Nc1nc2ccccc2s1	-5.0	5.0	0.8	79.6*	1.7	100.8*
CCNC(=S)NNC(=O)c1ccccn1	11.7	-11.7	6.8	90.1*	-1.4	87.4*
Cn1nc(C(F)(F)F)c2cc(C(=O)Nc3ccc(F)c(Cl)c3)sc21	-72.8	u	14.9	-7.9	x	x
C=CCn1c(SCC(=O)N(CC)C2CCS(=O)(=O)C2)nnc1-c1ccccc1 (stereo not given)	73.4*	-73.4	-8.5	54.2*	2.1	53.4*
O=C(COC(=O)c1ccccc1Cl)NCc1cccs1	x	x	4.2	x	x	x
CCc1ccc(C2CC(c3ccc(F)cc3)Nc3nc(N)nn32)cc1 (stereo not given)	-2.3	2.3	-0.4	48.7*	-1.0	7.2
COc1ccc(OCC(=O)NNC(=S)NC(=O)c2ccc([N+](=O)[O-])cc2)cc1	-0.1	0.1	-31.4	60.1*	-1.0	30.9
CCN1C(=O)C(=O)N(Cc2ccc(OC)c(F)c2)C1=O	3.6	-3.6	0.6	1.9	x	x
COc1cc(/C=N\NC(=O)c2sc(N)nc2C)cc(OC)c1OC	-4.6	4.6	-3.8	104.9*	1.4	111.3*
Cc1nc(N)sc1C(=O)N/N=C/c1c[nH]c2ccccc12	20.4	-20.4	23.0	79.2*	14.1	113.7*
SMILES	SR-BI DiI-HDL act	SR-BI DiI inh	Neddylation inh	UBC13 polyUb	Casp3 counter	UBC13 conf
CC1CCCC(C)N1CCCNC(=O)C1CCCN(c2ncnc3c2nc2n3CCCCC2)C1 (stereo not given)	6.1	-6.1	8.0	55.5*	2.2	87.5*
Cc1ccsc1-c1nc(CN2C[C@@H](C)O[C@@H](C)C2)c(C)o1	-11.0	11.0	9.2	8.7	x	x
CC1(C(=O)NCc2ccccc2)CN(S(C)(=O)=O)CC(=O)N1CCCN1CCOCC1 (stereo not given)	x	x	-1.3	x	x	x
COc1cccc2sc(N(CCCN(C)C)C(=O)c3sc4ccccc4c3Cl)nc12	20.0	-20.0	-86.0	45.4*	1.6	68.7*
Cn1c(O)c(/C=C2\C=Nc3ccccc32)sc1=Nc1ccc(C(=O)O)cc1	-5.7	5.7	-13.7	-7.8	x	x
COc1cc(-c2n[nH]c(=S)n2-c2ccc(C)cc2)cc(OC)c1OC	1.5	-1.5	15.6	3.4	x	x
COc1ccc(C)c2sc(N(CCCN(C)C)C(=O)c3ccc(S(=O)(=O)N(C)C)cc3)nc12	23.1	-23.1	1.7	48.6*	-5.1	54.4*
CCC(=O)c1cc2c(C)cc(=O)oc2c(C)c1O	20.3	-20.3	-65.3	45.4*	-2.1	u
C=CCNC(=O)NC(=O)COC(=O)/C(C#N)=C/c1cc(C)n(CCC(C)C)c1C	14.1	-14.1	x	20.8	x	x
Cc1nn(C)cc1C(C)NC(=O)c1cc(COc2c(F)cccc2F)on1 (stereo not given)	0.5	-0.5	2.6	3.6	x	x
CCOC(=O)c1ccc(NC(=O)c2nc[nH]c2C(=O)N[C@@H](C)C(=O)OC(C)(C)C)cc1	-2.6	2.6	4.4	58.0*	-3.9	37.5
CCN(CC)CCCNc1ccc(-c2nnc(-c3ccc(OCC(C)C)cc3)o2)cn1	23.6	-23.6	x	46.8*	4.5	77.5*
C#CCOCCOCCOCCNc1nc(N2CCN(C(=O)[C@H](Cc3ccc(O)cc3)n3cc([C@@H](N)C(C)CC)nn3)CC2)nc(N2CCN(C(=O)[C@H](CCCCN)n3cc([C@@H](N)CC(C)C)nn3)CC2)n1 (stereo not given in full)	x	x	x	58.5*	-1.6	50.3*
COc1cccc2sc3ccc(C#CC4(O)CCCCC4)cc3c(=O)c12	-7.8	7.8	-143.6	53.0*	90.7*	u
Cc1cccc2sc(N(CCCN(C)C)C(=O)c3sc4ccccc4c3Cl)nc12	36.4	-36.4	-178.5	4.1	x	x
C[n+]1c(/C=C/c2ccc(O)cc2)ccc2ccccc21	-15.1	15.1	-14.0	-219.9	x	x
O=C1c2ccccc2-c2cc(Br)ccc2NC1O (stereo not given)	x	x	-146.9	x	x	x
Cc1ccc2c(n1)CC(C)(C)CC2=O	32.3	-32.3	3.0	46.7*	-2.0	9.8
O=C(N/N=C/c1c[nH]c2ccccc12)c1sc2ccccc2c1Cl	5.8	-5.8	8.5	-6.7	x	x
CN(C)CCNC=C(C(=O)Nc1ccc(Cl)cc1Cl)C(=O)Nc1ccc(Cl)cc1Cl	82.5*	-82.5	-6.5	55.7*	-1.9	80.5*
CCCCOc1ccc(CNn2c(C)nc3ccccc3c2=O)cc1	-15.4	15.4	-58.6	74.7*	0.2	82.5*
Nc1nonc1-n1nnc(C(=O)N/N=C/c2ccc(O)cc2)c1CN1CCCCCC1	x	x	-0.1	-14.0	x	x
